Screening results (PubChem)
Rows were chosen to be rich in hits. Some 1.4% of all compounds tested hit in one or more screens of this group.
ARFGAP1 inh = rat ARFGAP1 inhibition. Arfgap1-stimulated ARF1 GTP hydrolysis, GDP FP detection. inhibition, % at 16.5 µM. AID 651572. actives 0.26% (n = 360,000);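 active means inhibition above a per-plate limit, mean inhibition of low control wells plus 3 SD, cut at about 25% in these data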;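 further: 0% = DMSO wells with enzyme and 100% = wells lacking Arfgap1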
Target sequence (Q62848 1-136 limits assumed): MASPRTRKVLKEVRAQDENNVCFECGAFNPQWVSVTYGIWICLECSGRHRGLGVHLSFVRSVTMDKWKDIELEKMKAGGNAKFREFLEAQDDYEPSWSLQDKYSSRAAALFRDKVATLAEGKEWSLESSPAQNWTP
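Material: rat Arfgap1 catalytic domain, aa 1-136; also added: human ARF1(Δ1-17)-GTP substrate; compound dosing: one concentration, 16.5 µM, DMSO 1.26%; incubation: GTP hydrolysis reaction 2 h at 25 °C; measured by: Tracer-displacement fluorescence polarization with EDTA stop, 620/688 nm; evaluation: % inhibition from polarization; repeats: one replicate per compound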
MsrA inhibitor = inhibits bovine methionine sulfoxide reductase A. actives 0.75% (n = 360,000). purified bovine MsrA, absorbance read-out. AID 651718. inhibition, % at 15.5 µM; in the data active means inhibition above about 4.5%;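 further: 0% = vehicle wells with enzyme and 100% = reference inhibitor wells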
ASAP1 GAP inh = blocks human ASAP1-stimulated Arf1 GTP hydrolysis | Q9ULH1 | GDP FP detection | inhibition, % at 16.5 µM | actives 0.19% (n = 360,000); in the data active means inhibition above about 25%;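 further: 0% = vehicle with enzyme and substrate and 100% = no enzyme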
Target sequence (Q9ULH1 325-724 limits assumed): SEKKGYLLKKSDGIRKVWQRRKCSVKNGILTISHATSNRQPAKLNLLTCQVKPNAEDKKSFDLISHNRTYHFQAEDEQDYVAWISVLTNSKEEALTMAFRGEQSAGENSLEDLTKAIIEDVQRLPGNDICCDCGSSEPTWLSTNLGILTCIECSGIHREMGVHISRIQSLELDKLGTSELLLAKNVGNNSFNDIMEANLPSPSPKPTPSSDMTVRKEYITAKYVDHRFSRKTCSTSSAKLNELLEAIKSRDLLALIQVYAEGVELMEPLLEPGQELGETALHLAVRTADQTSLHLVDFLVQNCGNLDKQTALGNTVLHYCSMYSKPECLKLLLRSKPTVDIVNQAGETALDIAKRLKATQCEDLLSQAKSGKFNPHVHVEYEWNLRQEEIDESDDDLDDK
bovine MsrA act = activates bovine MsrA enzyme. purified bovine MsrA, absorbance read-out. activation, % at 10.6 µM. actives 0.3% (n = 360,000). AID 602163; in the data active means activation above about 7.5%;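 further: 0% = vehicle and 100% = reference activator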
MsrA act confirm = confirmation of bovine methionine sulfoxide reductase A activators. purified bovine MsrA, absorbance read-out. AID 602270. actives 12% (n = 1,000). shares compounds with bovine MsrA act. activation, % at 10.6 µM; in the data active means activation above about 4%;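 further: enzyme coupled to thioredoxin and thioredoxin reductase with NADPH; 0% = vehicle wells and 100% = reference activator wells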
* = called active by the depositor; . = no result shown.

SMILES	ARFGAP1 inh	MsrA inhibitor	ASAP1 GAP inh	bovine MsrA act	MsrA act confirm
O=C(NCC1CCCO1)c1cccc(S(=O)(=O)Nc2ccc(F)cc2)c1 (configuration not stated)	-8.5	-1.1	-4.6	-1.5	.
Cc1ccc(NS(=O)(=O)c2cccc(C(=O)NCC(c3cccs3)N3CCOCC3)c2)cc1 (configuration not stated)	-11.6	0.0	18.6	0.1	.
CCc1nc2c(OCCOc3ccc(F)cc3)cccn2c1N(C=O)Cc1ccccc1	7.7	-0.7	-8.3	-2.0	.
COc1cc(/C=C2\SC(=O)N(c3cccc(Cl)c3)C2=O)cc([N+](=O)[O-])c1O	-19.5	1.1	-9.4	-1.6	.
OC[C@@H]1CN(Cc2ccc3c(c2)OCO3)C[C@H](n2cnc3c(N4CCOCC4)ncnc32)O1	-2.4	0.6	6.7	7.8*	0.3
O=C(CSc1ncnc2c1oc1ccccc12)Nc1cccc(C(F)(F)F)c1	6.0	0.3	2.0	8.8*	-1.8
O=[N+]([O-])c1cc(S(=O)(=O)Nc2ccccc2)ccc1NCc1ccccc1	-6.5	0.2	6.4	1.0	.
S=c1[nH]nc2ccc3ccccc3n12	15.3	2.5	-6.5	11.4*	2.1
COc1cc(Nc2ccc(C(=O)O)cc2[N+](=O)[O-])cc(OC)c1	-6.4	2.0	2.6	9.7*	8.1*
O=C(Cn1sc2ccccc2c1=O)Nc1ccccc1	1.0	0.2	-0.6	7.7*	2.0
Nn1c(SCC(=O)Nc2ccc(N3CCOCC3)cc2)nnc1-c1cccc(F)c1	-3.5	0.7	-11.7	-0.1	.
CC(=O)OCCn1c2nc(=O)[nH]c(=O)c-2nc2cc(C)c(C)cc21	11.1	0.8	-15.0	12.6*	16.0*
O=c1cc(-c2ccc(O)cc2)oc2c(C3O[C@H](CO)[C@@H](O)[C@H](O)[C@H]3O)c(O)cc(O)c12 (some centres not stated)	-0.9	3.6	-4.5	0.8	.
O=C(COC(=O)Cc1ccsc1)Nc1ccccc1	-3.9	1.0	-20.3	24.6*	1.9
COc1ccc(CNC(=O)c2ccccc2NC(=O)C2=C(C)OCCS2)cc1	4.1	0.7	-13.2	-2.9	.
CN(C)c1ccc(/C=C(/NC(=O)c2ccccc2)C(=O)N/N=C/c2ccc([N+](=O)[O-])c(O)c2)cc1	-5.0	3.9	-11.0	-6.9	.
CCOC(=O)c1[nH]c2ccc(OC)cc2c1NS(=O)(=O)c1ccc(OC)cc1OC	10.8	0.1	13.7	9.7*	-1.8
O=[N+]([O-])c1ccc(-[n+]2ccc3ccccc3c2)c([N+](=O)[O-])c1	-2.6	2.3	3.0	11.4*	2.8
COc1ccc(O)c(/C=N/NC(=O)CCC(=O)Nc2ccc(F)cc2)c1	-1.8	1.4	12.4	7.9*	-2.8
S=c1nccc(-c2ccc(Cl)cc2)[nH]1	0.8	1.1	4.4	8.3*	3.7
COc1ccc(/C=N/NC(=O)c2cccnc2)cc1CN1CCc2cc(OC)c(OC)cc2C1C (configuration not stated)	-2.3	3.2	1.0	16.0*	-2.4
COc1ccc(/C=N/NC(=O)CCC(=O)Nc2ccc(F)cc2)c(OC)c1	-6.0	3.9	1.2	-9.9	.
Cc1ccc(S(=O)(=O)N2CCC(C(=O)NCCCOC(C)C)CC2)cc1	-6.5	-0.8	1.6	7.7*	-0.1
Nc1n[nH]c(N)c1N=Nc1ccc(F)cc1	4.2	3.1	-6.0	-1.6	.
CCOC(=O)CCc1c(C)nc(-n2[nH]c(C)c(CCO)c2=O)[nH]c1=O	4.9	0.9	-17.8	-1.5	.
SMILES	ARFGAP1 inh	MsrA inhibitor	ASAP1 GAP inh	bovine MsrA act	MsrA act confirm
COc1cccc(-n2cn[nH]c2=S)c1	-0.1	1.4	-6.2	7.8*	-0.5
Cc1ccc(S(=O)(=O)NCCCNS(=O)(=O)c2ccccc2)cc1	-1.3	1.8	9.0	-3.6	.
COc1cc(NC(=O)CSCc2ccccc2)c(C(=O)O)cc1OC	-7.0	-0.2	3.4	10.0*	-0.7
Cc1cc(C)n(-c2ccc(C(=O)Nc3ccc4c(c3)OCO4)cc2)n1	4.6	0.6	3.1	8.4*	-6.0
CC(C)c1csc(CN2CCC(CO)(Cc3cccc(F)c3)CC2)n1	7.7	0.6	1.1	-6.5	.
COc1ccc(S(=O)(=O)N2CCCOC2CNC(=O)C(=O)NCc2ccccc2C)cc1 (configuration not stated)	5.3	0.8	-16.0	-2.6	.
O=C(NCCNC(=O)c1ccc(-c2ccc(Cl)c(Cl)c2)o1)c1cnccn1	-7.4	0.5	-5.6	10.5*	-0.1
CCOC(=O)CSc1nnc(-c2nnc(SCC(=O)OCC)n2CC)n1CC	-4.0	0.1	-1.8	7.7*	-0.1
COC(=O)c1ccccc1S(=O)(=O)N1CCC(c2nc3ccccc3o2)CC1	0.7	-0.1	7.7	11.9*	-2.0
Fc1ccccc1Nc1n[nH]c(=S)s1	-23.0	0.7	-9.5	-1.7	.
CCOC(=O)Cn1c(=O)c2c(nc3n2CCCCN3c2ccc(OCC)cc2)n(C)c1=O	-4.8	1.8	-10.6	8.0*	-0.6
CCCCCC#CCN1CCN(C23CC4CC(CC(C4)C2)C3)CC1	.	.	.	8.8*	2.7
C[C@@H]1CN([C@H](C)CO)C(=O)CCCn2nncc2CO[C@@H]1CN(C)S(=O)(=O)c1ccc2c(c1)OCCCO2	-5.6	-1.6	-4.4	11.8*	1.5
C[C@]12c3[nH]c4cc(-c5ccco5)ccc4c3CCN1C(=O)[C@@H](CC(=O)NCCc1ccccn1)C[C@@H]2C(=O)N1CCCCC1	13.6	2.1	3.9	-11.9	.
Cc1cccc(NC(=O)CSc2nncn2N)c1C	0.9	0.0	-2.0	2.4	.
O=C(CSc1ccccc1C(=O)O)NCc1ccccc1	-1.4	-0.3	5.2	8.1*	-0.8
O=C(N/N=C/c1ccc([N+](=O)[O-])s1)c1ccccc1	6.3	1.8	8.2	5.7	.
CCc1cccc2c(C(=O)CN3C(=O)NC4(CCc5ccccc54)C3=O)c[nH]c12 (configuration not stated)	0.4	0.7	-3.4	-3.0	.
C[C@]12c3[nH]c4cc(-c5ccco5)ccc4c3CCN1C(=O)[C@@H](CC(=O)NCCC1=CCCCC1)C[C@@H]2C(=O)N1CCCCC1	7.0	0.8	3.1	8.3*	-3.2
O=C(N/N=C/c1cc2c(cc1[N+](=O)[O-])OCO2)c1ccc2c(c1)OCO2	6.1	0.9	-1.9	1.6	.
O=C1c2ccccc2S(=O)(=O)c2cc(C(=O)N(c3ccccn3)c3ccccn3)ccc21	-0.1	-1.1	7.7	8.0*	2.9
O=c1c2cc(F)ccc2sn1-c1ccccc1Cl	3.5	-0.5	4.9	0.5	.
COc1ccccc1NC(=O)CCN1C(=O)c2ccccc2S1(=O)=O	10.1	0.2	-3.0	-2.6	.
CCOc1ccc(S(=O)(=O)N(C)c2ccc(OCC(=O)Nc3ccc4[nH]c(=O)[nH]c4c3)cc2)cc1	11.7	0.2	1.4	2.2	.
O=c1[nH]c(=S)[nH]cc1Oc1ccc(Cl)cc1Cl	1.8	-0.1	0.4	8.8*	4.7*
COC(=O)C1=C(C)N(Cc2ccco2)C(=O)N[C@@H]1c1ccco1	8.9	-0.3	12.9	-3.0	.
